Data taken from ChEMBL document CHEMBL1165861, “Synthesis and biological evaluation of some pyrazolylpyrazolines as anti-inflammatory-antimicrobial agents” (2010).
Values after ≈ are worked out from the molar mass of the structure shown.

Tests used:
Rattus norvegicus [1] = test: Antiinflammatory activity in Wistar albino rat assessed as inhibition of carrageenan-induced paw edema at 50 mg/kg, po administered 30 mins before carrageenan challenge measured after 30 mins relative to control; type: functional
Method in brief: (§1)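 Male Wistar albino rats (200–250 g) in groups of six, food withdrawn 12 h before and during the test. Compounds were dosed orally at 50 mg/kg; controls received tween 80 (95:5). After 30 min, 0.1 mL of 1% w/v carrageenan in saline was injected subplantar into the left hind paw. Plethysmometer volumes were taken initially and at 30–120 min. AI% is relative to control, mean ± SEM, ANOVA.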

Rattus norvegicus [2] = test: Antiinflammatory activity in Wistar albino rat assessed as inhibition of carrageenan-induced paw edema at 50 mg/kg, po administered 30 mins before carrageenan challenge measured after 60 mins relative to control; type: functional; method in brief: as §1
Rattus norvegicus [3] = test: Antiinflammatory activity in Wistar albino rat assessed as inhibition of carrageenan-induced paw edema at 50 mg/kg, po administered 30 mins before carrageenan challenge measured after 90 mins relative to control; type: functional; method in brief: as §1
Rattus norvegicus [4] = test: Antiinflammatory activity in Wistar albino rat assessed as inhibition of carrageenan-induced paw edema at 50 mg/kg, po administered 30 mins before carrageenan challenge measured after 120 mins relative to control; type: functional; method in brief: as §1
Staphylococcus aureus [5] = test: Antimicrobial activity against Staphylococcus aureus MTCC 3160 at 4 mg/ml after 24 hrs by agar diffusion method; type: functional; settings: MTCC 3160, 24 h, read-out: DIZ
Method in brief: (§2)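 Agar well diffusion: seeded agar plates swabbed with inoculum and left 15 min for adsorption, then 8 mm wells bored and loaded. Incubation 37 °C for 24 h. Inhibition zone diameter measured in mm with a zone reader. DMSO medium served as negative control and ciprofloxacin as positive control. Triplicates.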

Bacillus subtilis [6] = test: Antimicrobial activity against Bacillus subtilis MTCC 121 at 4 mg/ml after 24 hrs by agar diffusion method; type: functional; settings: MTCC 121, 24 h, read-out: DIZ; method in brief: as §2
Pseudomonas aeruginosa [7] = test: Antimicrobial activity against Pseudomonas aeruginosa MTCC 741 at 4 mg/ml after 24 hrs by agar diffusion method; type: functional; settings: MTCC 741, 24 h, read-out: DIZ; method in brief: as §2
Escherichia coli [8] = test: Antimicrobial activity against Escherichia coli MTCC 51 at 4 mg/ml after 24 hrs by agar diffusion method; type: functional; settings: MTCC 51, 24 h, read-out: DIZ; method in brief: as §2
Staphylococcus aureus [9] = test: Antimicrobial activity against Staphylococcus aureus MTCC 3160 after 24 hrs by broth microdilution assay; type: functional; settings: MTCC 3160, 24 h
Method in brief: (§3)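 MIC was determined by microplate dilution (microdilution) in Müller–Hinton broth, with ciprofloxacin as the reference drug.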

Bacillus subtilis [10] = test: Antimicrobial activity against Bacillus subtilis MTCC 121 after 24 hrs by broth microdilution assay; type: functional; settings: MTCC 121, 24 h; method in brief: as §3
Pseudomonas aeruginosa [11] = test: Antimicrobial activity against Pseudomonas aeruginosa MTCC 741 after 24 hrs by broth microdilution assay; type: functional; settings: MTCC 741, 24 h; method in brief: as §3
Escherichia coli [12] = test: Antimicrobial activity against Escherichia coli MTCC 51 after 24 hrs by broth microdilution assay; type: functional; settings: MTCC 51, 24 h; method in brief: as §3
Rattus norvegicus [13] = species: Rattus norvegicus; test: animal or person; settings: Wistar albino, po, read-out: INH
Rattus norvegicus [14] = species: Rattus norvegicus; test: animal or person; settings: Wistar albino, po, read-out: INH; remark: listed apart in the source
Rattus norvegicus [15] = species: Rattus norvegicus; test: animal or person; settings: Wistar albino, po, read-out: INH; remark: listed apart in the source
Rattus norvegicus [16] = species: Rattus norvegicus; test: animal or person; settings: Wistar albino, po, read-out: INH; remark: listed apart in the source

| Compound | inhibition in vivo at 50 mg/kg (Rattus norvegicus [1]) | inhibition in vivo at 50 mg/kg (Rattus norvegicus [2]) | inhibition in vivo at 50 mg/kg (Rattus norvegicus [3]) | inhibition in vivo at 50 mg/kg (Rattus norvegicus [4]) | zone of inhibition at 4000 µg/mL (Staphylococcus aureus [5]) | zone of inhibition at 4000 µg/mL (Bacillus subtilis [6]) | zone of inhibition at 4000 µg/mL (Pseudomonas aeruginosa [7]) | zone of inhibition at 4000 µg/mL (Escherichia coli [8]) | MIC (Staphylococcus aureus [9]) | MIC (Bacillus subtilis [10]) | MIC (Pseudomonas aeruginosa [11]) | MIC (Escherichia coli [12]) | inhibition in vivo at 4 mg/kg (Rattus norvegicus [13]) | inhibition in vivo at 4 mg/kg (Rattus norvegicus [14]) | inhibition in vivo at 4 mg/kg (Rattus norvegicus [15]) | inhibition in vivo at 4 mg/kg (Rattus norvegicus [16]) |
| --- | --- | --- | --- | --- | --- | --- | --- | --- | --- | --- | --- | --- | --- | --- | --- | --- |
| NS(=O)(=O)c1ccc(N2N=C(c3ccccc3)CC2c2cn(-c3ccccc3)nc2-c2ccc(Br)cc2)cc1 (centres undefined) | 16% | 26% | 38% | 32% | 24 mm | 23.7 mm | 17.3 mm | 17.3 mm | 8 µg/mL (≈ 13.4 µM) | 8 µg/mL (≈ 13.4 µM) | 32 µg/mL (≈ 53.5 µM) | 32 µg/mL (≈ 53.5 µM) | – | – | – | – |
| Cc1ccc(C2=NN(c3ccc(S(N)(=O)=O)cc3)C(c3cn(-c4ccccc4)nc3-c3ccccc3)C2)cc1 (centres undefined) | 5% | 17% | 27% | 26% | 16.3 mm | 17 mm | 11.7 mm | 11.7 mm | 32 µg/mL (≈ 60 µM) | 32 µg/mL (≈ 60 µM) | 64 µg/mL (≈ 120 µM) | 64 µg/mL (≈ 120 µM) | – | – | – | – |
| CS(=O)(=O)Nc1ccc([N+](=O)[O-])cc1Oc1ccccc1 [NIMESULIDE] | – | – | – | – | – | – | – | – | – | – | – | – | 37% | 43% | 45% | 36% |
| NS(=O)(=O)c1ccc(N2N=C(c3ccc(F)cc3)CC2c2cn(-c3ccccc3)nc2-c2ccccc2)cc1 (centres undefined) | 22% | 25% | 23% | 15% | 23.7 mm | 23.3 mm | 17.7 mm | 21.7 mm | 8 µg/mL (≈ 14.9 µM) | 8 µg/mL (≈ 14.9 µM) | 32 µg/mL (≈ 59.5 µM) | 16 µg/mL (≈ 29.8 µM) | – | – | – | – |
| NS(=O)(=O)c1ccc(N2N=C(c3ccccc3)CC2c2cn(-c3ccccc3)nc2-c2ccc(F)cc2)cc1 (centres undefined) | 18% | 14% | 22% | 23% | 23.3 mm | 11.7 mm | 17.3 mm | 17.3 mm | 16 µg/mL (≈ 29.8 µM) | 16 µg/mL (≈ 29.8 µM) | 32 µg/mL (≈ 59.5 µM) | 32 µg/mL (≈ 59.5 µM) | – | – | – | – |
| NS(=O)(=O)c1ccc(N2N=C(c3ccc(F)cc3)CC2c2cn(-c3ccccc3)nc2-c2ccc(Br)cc2)cc1 (centres undefined) | 13% | 26% | 17% | 15% | 10 mm | 11 mm | 9.33 mm | 9.33 mm | 64 µg/mL (≈ 104 µM) | 64 µg/mL (≈ 104 µM) | 128 µg/mL (≈ 208 µM) | 128 µg/mL (≈ 208 µM) | – | – | – | – |
